Our source for the Ki, logP and Ratio Ki values is ChEMBL document CHEMBL1140034, “Conformationally constrained analogues of diacylglycerol. 30. An investigation of diacylglycerol-lactones containing heteroaryl groups reveals compounds with high selectivity for Ras guanyl nucleotide-releasing proteins” (J Med Chem, 2008).

Data set [1] deals with Protein kinase C alpha type (Homo sapiens, UniProt P17252). The experiment in a line: Displacement of [3H]PDBu from human recombinant PKCalpha expressed in Escherichia coli […] (DE3). Summed up: (§1)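 Competition binding: displacement of bound [20-3H]phorbol 12,13-dibutyrate from recombinant PKC alpha or RasGRP3 measured in the presence of phosphatidylserine. IC50 obtained by fitting data points to the theoretical competition curve; Ki calculated from the corresponding IC50.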
(In general: Loss of bound radioactivity is the signal in a displacement assay; it reports binding, not function.)

Data set [2] in a line: Lipophilicity, SlogP of the compound. The following applies: octanol/water. In kind it is physicochemical.
Data set [3] in a line: Ratio of Ki for human recombinant PKCalpha to RasGRP3. The gist of the method: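 Ki values for PKC alpha and RasGRP3 each come from [20-3H]PDBu displacement from the recombinant protein in the presence of phosphatidylserine, with IC50 fitted to the theoretical competition curve and converted to Ki. The ratio is Ki(PKC alpha)/Ki(RasGRP3).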
Data set [4] has as its target T1, Ras guanyl-releasing protein 3 (Homo sapiens, UniProt Q8IV61).
T1 sequence (Q8IV61 whole entry): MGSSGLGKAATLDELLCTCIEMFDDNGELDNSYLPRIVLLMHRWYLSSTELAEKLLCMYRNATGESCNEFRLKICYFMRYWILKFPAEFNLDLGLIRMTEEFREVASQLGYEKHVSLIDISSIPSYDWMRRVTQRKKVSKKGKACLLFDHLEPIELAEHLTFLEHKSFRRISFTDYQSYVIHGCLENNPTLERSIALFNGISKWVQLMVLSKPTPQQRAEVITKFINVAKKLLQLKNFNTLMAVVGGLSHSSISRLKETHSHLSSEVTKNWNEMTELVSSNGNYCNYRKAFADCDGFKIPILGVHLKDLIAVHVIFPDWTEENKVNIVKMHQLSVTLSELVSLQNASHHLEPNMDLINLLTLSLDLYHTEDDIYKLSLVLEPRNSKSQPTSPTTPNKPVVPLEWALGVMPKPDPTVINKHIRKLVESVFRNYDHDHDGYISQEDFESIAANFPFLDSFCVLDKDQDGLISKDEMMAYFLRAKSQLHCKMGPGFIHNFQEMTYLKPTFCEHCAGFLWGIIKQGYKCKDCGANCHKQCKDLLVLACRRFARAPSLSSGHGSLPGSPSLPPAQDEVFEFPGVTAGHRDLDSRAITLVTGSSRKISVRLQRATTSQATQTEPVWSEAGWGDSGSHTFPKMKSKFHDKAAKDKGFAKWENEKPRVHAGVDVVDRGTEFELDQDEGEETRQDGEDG
Kind of data set: Displacement of [3H]PDBu from RasGRP3 expressed in cells. In kind it is cell-based. Summed up: as §1

Each structure is given as a SMILES string.

A word on the Ki: it is the equilibrium dissociation constant of an inhibitor or competing ligand from its target. As a reminder, the logP is the decadic logarithm of the partition coefficient of the neutral form, usually between octanol and water. With `CN(C)c1ccc(C(=O)OCC2(CO)C/C(=C\c3ccncc3)C(=O)O2)cc1` (centres undefined), the values for the Ki in data set [1] and in data set [4] were 1110 nM and 54 nM, respectively. In data set [2], this compound gave a logP of 2.07. Further, the Ratio Ki in data set [3] stood at 19.
The matching figures for `CCCC(CCC)C(=O)OCC1(CO)C/C(=C/c2ccc3ccccc3n2)C(=O)O1` (centres undefined): 78.8 nM, 4.6 nM, 4.06 and 17.
Turning to `COc1ccc(C(=O)OCC2(CO)C/C(=C\c3ccncc3)C(=O)O2)cc1` (centres undefined), the Ki amounted to 1450 nM in data set [1] and 54.2 nM in data set [4]. Further, in data set [2], the logP is 2.01. The Ratio Ki in data set [3] worked out at 27.
For the compound `COc1ccc(C(=O)OCC2(CO)C/C(=C/c3cccnc3)C(=O)O2)cc1` (centres undefined), the Ki is 21200 nM in data set [1] and 5500 nM in data set [4]. Further, the logP in data set [2] came out at 2.01. The Ratio Ki in data set [3] was found to be 4.
Take `CN(C)c1ccc(C(=O)OCC2(CO)C/C(=C\c3cn(C)c4ccccc34)C(=O)O2)cc1` (centres undefined): the Ki in data set [1] was 174 nM; in data set [4], 3.7 nM. Further, the logP in data set [2] was 3.22. For the same compound, in data set [3], the Ratio Ki turned out to be 47.
The matching figures for `COc1ccc(C(=O)OCC2(CO)C/C(=C\c3cnc4ccccc4c3)C(=O)O2)cc1` (centres undefined): 144 nM, 17.4 nM, 3.16 and 8.
Consider `CN(C)c1ccc(C(=O)OCC2(CO)C/C(=C\c3ccc4ccccc4n3)C(=O)O2)cc1` (centres undefined), for which the Ki in data set [1] came out at 150 nM; in data set [4], 11 nM. The same compound yielded a lipophilicity (logP) in data set [2] of 3.22. Further, the Ratio Ki in data set [3] was determined as 14.
In the same order, the values of `COc1ccc(C(=O)OCC2(CO)C/C(=C/c3cnc4ccccc4c3)C(=O)O2)cc1` (centres undefined) are 5100 nM, 907 nM, 3.16 and 6.
Regarding `CCCC(CCC)C(=O)OCC1(CO)C/C(=C\c2cnc3ccccc3c2)C(=O)O1` (centres undefined), the Ki stood at 13.8 nM in data set [1] and 0.52 nM in data set [4]. Besides, the logP in data set [2] was 4.06. Moreover, the Ratio Ki in data set [3] worked out at 27.
The matching figures for `CN(C)c1ccc(C(=O)OCC2(CO)C/C(=C/c3cccnc3)C(=O)O2)cc1` (centres undefined): 34100 nM, 1970 nM, 2.07 and 20.
Turning to `COc1ccc(C(=O)OCC2(CO)C/C(=C\c3cn(C)c4ccccc34)C(=O)O2)cc1` (centres undefined), the results for the Ki in data set [1] and in data set [4] were 212 nM and 3.3 nM, respectively. In data set [2], this compound had a logP of 3.46. In data set [3], the Ratio Ki was 64.
In the same order, the values of `COc1ccc(C(=O)OCC2(CO)C/C(=C/c3ccc4ccccc4n3)C(=O)O2)cc1` (centres undefined) are 2940 nM, 1390 nM, 3.16 and 2.
Consider `CCCC(CCC)C(=O)OCC1(CO)C/C(=C/c2cnc3ccccc3c2)C(=O)O1` (centres undefined), for which the values for the Ki in data set [1] and in data set [4] were 177 nM and 32.2 nM, respectively. Besides, the logP in data set [2] worked out at 4.06. For the same compound, the Ratio Ki in data set [3] is 5.
The matching figures for `CCCC(CCC)C(=O)OCC1(CO)C/C(=C\c2ccncc2)C(=O)O1` (centres undefined): 627 nM, 13.8 nM, 2.9 and 45.
Consider `CN(C)c1ccc(C(=O)OCC2(CO)C/C(=C/c3ccc4ccccc4n3)C(=O)O2)cc1` (centres undefined), for which the Ki was found to be 15800 nM in data set [1] and 2040 nM in data set [4]. In data set [2], this compound had a logP of 3.22. Besides, the Ratio Ki in data set [3] was determined as 8.
As for `COc1ccc(C(=O)OCC2(CO)C/C(=C\c3cccnc3)C(=O)O2)cc1` (centres undefined), the figures for the Ki in data set [1] and in data set [4] were 810 nM and 81 nM, respectively. In data set [2], this compound registered a logP of 2.01. In addition, in data set [3], the Ratio Ki amounted to 10.
As to `CCCC(CCC)C(=O)OCC1(CO)C/C(=C/c2cccnc2)C(=O)O1` (centres undefined), the Ki in data set [1] is 3270 nM; in data set [4] it was 670 nM. This compound also registered a logP in data set [2] of 2.9. For the same compound, the Ratio Ki in data set [3] was found to be 5.
With `COc1ccc(C(=O)OCC2(CO)C/C(=C/c3ccccn3)C(=O)O2)cc1` (centres undefined), the results for the Ki in data set [1] and in data set [4] were 27100 nM and 2470 nM, respectively. The same compound registered a logP in data set [2] of 2.01. For the same compound, the Ratio Ki in data set [3] came out at 11.
With `COc1ccc(C(=O)OCC2(CO)C/C(=C\c3ccccn3)C(=O)O2)cc1` (centres undefined), the Ki in data set [1] is 1130 nM; in data set [4], 35.8 nM. In data set [2], the logP turned out to be 2.01. Moreover, the Ratio Ki in data set [3] was determined as 32.
In the same order, the values of `COc1ccc(C(=O)OCC2(CO)C/C(=C\c3ccc4ccccc4n3)C(=O)O2)cc1` (centres undefined) are 132 nM, 8.2 nM, 3.16 and 16.
The matching figures for `CCCC(CCC)C(=O)OCC1(CO)C/C(=C/c2ccncc2)C(=O)O1` (centres undefined): 870 nM, 44 nM, 2.9 and 20.
In the case of `COc1ccc(C(=O)OCC2(CO)C/C(=C\c3ccc([N+](=O)[O-])cc3)C(=O)O2)cc1` (centres undefined), the Ki in data set [1] is 136 nM; in data set [4], 6.7 nM. Besides, the Ratio Ki in data set [3] stood at 20.
As for `CCCC(CCC)C(=O)OCC1(CO)C/C(=C\c2cccnc2)C(=O)O1` (centres undefined), the figures for the Ki in data set [1] and in data set [4] were 76 nM and 1.6 nM, respectively. Besides, the logP in data set [2] is 2.9. Also, the Ratio Ki in data set [3] amounted to 47.
In the same order, the values of `CCCC(CCC)C(=O)OCC1(CO)C/C(=C\c2ccccn2)C(=O)O1` (centres undefined) are 86.3 nM, 0.72 nM, 2.9 and 119.
On to `CN(C)c1ccc(C(=O)OCC2(CO)C/C(=C\c3cccnc3)C(=O)O2)cc1` (centres undefined), for which the figures for the Ki in data set [1] and in data set [4] were 790 nM and 59 nM, respectively. Also, the logP in data set [2] turned out to be 2.07. The Ratio Ki in data set [3] came to 13.
In the case of `CN(C)c1ccc(C(=O)OCC2(CO)C/C(=C/c3cnc4ccccc4c3)C(=O)O2)cc1` (centres undefined), the Ki in data set [1] is 4880 nM; in data set [4], 1410 nM. This compound also came in with a logP in data set [2] of 3.22. Further, the Ratio Ki in data set [3] amounted to 3.
Take `COc1ccc(C(=O)OCC2(CO)C/C(=C/c3ccncc3)C(=O)O2)cc1` (centres undefined): the Ki in data set [1] stood at 25400 nM; in data set [4] it was 3660 nM. The same compound showed a logP in data set [2] of 2.01. The Ratio Ki in data set [3] was found to be 7.
`CC(C)CC(CC(=O)OCC1(CO)C/C(=C\c2ccccn2)C(=O)O1)CC(C)C` (centres undefined): the inhibitory constant (Ki) came to 4.6 nM in data set [1] and 0.2 nM in data set [4]. Also, the logP in data set [2] was 3.78.
For the compound `CC(C)CC(CC(=O)OCC1(CO)C/C(=C\c2cn(C)c3ccccc23)C(=O)O1)CC(C)C` (centres undefined), the results for the Ki in data set [1] and in data set [4] were 14.8 nM and 0.7 nM, respectively. Further, the logP in data set [2] came out at 5.24.
On to `CN(C)c1ccc(C(=O)OCC2(CO)C/C(=C\c3ccc([N+](=O)[O-])cc3)C(=O)O2)cc1` (centres undefined), for which, in data set [1], the Ki came to 343 nM. Also, the Ratio Ki in data set [3] came to 90.
As to `CCCC(CCC)C(=O)OCC1(CO)C/C(=C\c2cn(C)c3ccccc23)C(=O)O1` (centres undefined), the Ki in data set [1] turned out to be 29.7 nM; in data set [4] it was 0.18 nM. The compound also had a logP in data set [2] of 4.36. Also, the Ratio Ki in data set [3] is 165.
For `CN(C)c1ccc(C(=O)OCC2(CO)C/C(=C/c3ccncc3)C(=O)O2)cc1` (centres undefined), the Ki in data set [1] stood at 33200 nM; in data set [4] it was 2360 nM. Moreover, the logP in data set [2] amounted to 2.07. Besides, in data set [3], the Ratio Ki came out at 14.
In the same order, the values of `CN(C)c1ccc(C(=O)OCC2(CO)C/C(=C\c3cnc4ccccc4c3)C(=O)O2)cc1` (centres undefined) are 755 nM, 137 nM, 3.22 and 6.
In the same order, the values of `CCCC(CCC)C(=O)OCC1(CO)C/C(=C\c2ccc3ccccc3n2)C(=O)O1` (centres undefined) are 51.9 nM, 1.7 nM, 4.06 and 31.
In the same order, the values of `CN(C)c1ccc(C(=O)OCC2(CO)C/C(=C\c3ccccn3)C(=O)O2)cc1` (centres undefined) are 1020 nM, 23.8 nM, 2.07 and 43.
Regarding `CCCC(CCC)C(=O)OCC1(CO)C/C(=C/c2ccccn2)C(=O)O1` (centres undefined), the Ki in data set [1] turned out to be 1370 nM; in data set [4], 83 nM. The logP in data set [2] was 2.9. In data set [3], the Ratio Ki is 16.
